Most compounds without a hit are left out; they make up all but 2.9% or so of the library.
DENV2 CPE = DENV2-induced cell death inhibition | DENV2-infected cells, cytopathic effect rescue, plate reader | 350,000 compounds, 1.7% hits | AID 651640 | CPE inhibition, % at 9.99 µM; in the data active = CPE inhibition above about 20%, passing the limit was not always enough; inconclusive = no clear call, values can overlap the other calls; tested in BHK-21 cells;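 also: 0% = median of neutral control wells and 100% = median of positive control wells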
SIRT5 inh = sirtuin-5 (human) deacylase inhibition | Q9NXA8 | Purified SirT5, succinyl-peptide AMC, trypsin-coupled fluorescence | inhibition, % at 15 µM | 330,000 compounds, 1.1% hits; in the data active = inhibition above about 15%; inconclusive = no clear call, values can overlap the other calls
E-sel inducer = induces E-selectin expression in human endothelial cells | 260,000 compounds, 0.37% hits | activation, % at 7.58 µM | HUVEC E-selectin immunofluorescence imaging; normalized: neutral wells 0, TNF-alpha wells 100;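 active = mean E-selectin-positive cell signal at least 10% of the positive control, reached in at least 60% of replicates, without over 20% cell loss; inconclusive = no rule given, readout overlaps actives, possibly toxicity-flagged; inactive = the rest, including those meeting only one limit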
Target sequence (P16581 whole entry, looked up): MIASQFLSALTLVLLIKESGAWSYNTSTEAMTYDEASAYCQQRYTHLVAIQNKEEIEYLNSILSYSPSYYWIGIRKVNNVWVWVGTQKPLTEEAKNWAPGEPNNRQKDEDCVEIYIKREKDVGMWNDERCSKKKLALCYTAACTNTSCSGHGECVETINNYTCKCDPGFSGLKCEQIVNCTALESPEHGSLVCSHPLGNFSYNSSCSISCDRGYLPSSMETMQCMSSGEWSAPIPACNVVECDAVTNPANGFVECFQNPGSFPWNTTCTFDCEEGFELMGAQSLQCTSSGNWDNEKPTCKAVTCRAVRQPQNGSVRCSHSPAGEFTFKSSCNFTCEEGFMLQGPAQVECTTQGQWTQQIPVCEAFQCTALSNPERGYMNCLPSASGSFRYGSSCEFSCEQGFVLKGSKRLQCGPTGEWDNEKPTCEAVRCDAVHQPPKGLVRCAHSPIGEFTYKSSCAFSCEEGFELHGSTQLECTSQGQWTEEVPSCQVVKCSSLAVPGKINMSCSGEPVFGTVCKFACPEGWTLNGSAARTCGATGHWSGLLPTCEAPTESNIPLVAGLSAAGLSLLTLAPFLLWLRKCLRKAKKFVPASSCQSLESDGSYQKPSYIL
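Test system – human umbilical vein endothelial cells (HUVEC), E-selectin induction · Input – 3,000 HUVEC seeded per well · Buffer or medium – EGM-2, gelatin · Compound dosing – single-point compound dose · Detection – immunofluorescence imaging · Measure – percent E-selectin-positive cells · Controls – TNF-alpha high, DMSO low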
Numbers without * were called inactive; ? = inconclusive; nt = no result shown; ! = a repeat was not active.

SMILES	DENV2 CPE	SIRT5 inh	E-sel inducer
N#Cc1nc(/C=C/c2ccccc2)oc1NCCCN1CCOCC1	17	-150	nt
O=[S@]1Oc2ccccc2-c2ccccc21	67*	-4	nt
C#CCOCCOCCOCCNc1nc(N2CCN(C(=O)[C@H](CC(N)=O)n3cc([C@@H](N)CC(N)=O)nn3)CC2)nc(N2CCN(C(=O)[C@H](CC(N)=O)n3cc([C@@H](N)CC(N)=O)nn3)CC2)n1	-10	nt	0
COc1ccccc1C#Cc1ccc2c(c1)O[C@H](CN(C)C)[C@H](C)CN([C@H](C)CO)S2(=O)=O	4	-38	0
CCN(CC(=O)Nc1ccc2c(c1)OCCO2)C(=O)c1ccc(C(F)(F)F)cc1	-5	9	nt
Cc1noc(C)c1NC(=O)N(C)C[C@@H]1OCCCC[C@H](C)Oc2ccc(NS(=O)(=O)c3ccc(Cl)cc3)cc2C(=O)N([C@@H](C)CO)C[C@H]1C	-6	3	nt
O=C(O)Cn1ncc2ccccc2c1=O	-1	4	nt
COc1ccc2sc(-c3ccc(N(C)C)cc3)c(C#CCCO)c2c1	26*	-7	1
Cc1nnc2ccc(-c3cccc(NC(=O)Cc4cccs4)c3)nn12	6	-3	nt
C[C@@H]1CN([C@H](C)CO)C(=O)c2cc(C#C[C@@H](C)O)cnc2O[C@H]1CN(C)C(=O)c1ccc(F)cc1	43*!	-5	0
C[C@@H]1CN([C@H](C)CO)C(=O)c2c(c3ccccc3n2C)-c2ccccc2CO[C@H]1CN(C)Cc1ccc2c(c1)OCO2	1	7	5
CC(C)(C)OC(=O)C[C@H]1C/C=C\C[C@H](CC(=O)N[C@H](CO)Cc2ccccc2)C(=O)N[C@H](C(C)(C)C)COC1=O	-13	2	0
CCc1cccc(OCCN2CCCC2)c1	50*	-3	nt
O=C(COC(=O)C1CC(=O)N(Cc2ccco2)C1)Nc1ccc(F)cc1F (centres undefined)	74*	-1	-2
COc1ccc(Cl)cc1NC(=O)CNCC(c1ccccc1)N(C)C (centres undefined)	3	0	-1
C[C@@H]1CCCCO[C@@H](CN(C)Cc2ccc(C(F)(F)F)cc2)[C@@H](C)CN([C@H](C)CO)C(=O)c2cc(NC(=O)c3ccccc3)ccc2O1	25*	5	0
C[C@@H]1CN([C@@H](C)CO)C(=O)Cc2cc(NS(=O)(=O)c3cccs3)ccc2O[C@@H]1CN(C)S(=O)(=O)c1ccc(Cl)cc1	16	11	0
O=C(Nc1ccccc1F)N1CC(=O)N2[C@@H](CO)[C@H](c3ccc(C#Cc4ccc(F)cc4)cc3)[C@@H]2C1	-2	3	0
C[C@H](CO)N1C[C@H](C)[C@@H](CN(C)S(=O)(=O)c2cccs2)Oc2c(NC(=O)c3ccncc3)cccc2C1=O	1	8	-9
CCOC1=C/C(=C/c2c(N)n3nc(S(=O)(=O)CC)sc3nc2=O)C=CC1=O	-1	9	7
O=C(NC1CCCC1)N[C@H]1C=C[C@@H](CC(=O)N2CCOCC2)O[C@@H]1CO	36*	1	0
C[C@H](CO)N1C[C@H](C)[C@H](CN(C)S(C)(=O)=O)Oc2ncccc2C1=O	7	1	4
COc1ccccc1OCc1cc(C(=O)N2CCCC(OCc3cccnc3)C2)no1 (centres undefined)	8	-1	-4
CCOc1ccc(CN2CCN(CCCc3ccccc3)CC2CCO)cc1 (centres undefined)	22*	5	nt
Clc1cccc(CNCC2CCCO2)c1Cl (centres undefined)	2	1	nt
SMILES	DENV2 CPE	SIRT5 inh	E-sel inducer
COc1ccc(CN(C)C[C@H]2Oc3ccc(NS(=O)(=O)c4cccs4)cc3CC(=O)N([C@@H](C)CO)C[C@H]2C)cc1	13	7	nt
COc1ccc(CNC(=O)CNC(=O)[C@@H]2Cc3ccccc3CN2)cc1	9	-1	nt
C[C@H](CO)N1C[C@H](C)[C@H](CN(C)Cc2ccc(Oc3ccccc3)cc2)Oc2ccc(NC(=O)CCC(F)(F)F)cc2CC1=O	-3	nt	-5
Cc1ccc(OCC(=O)NNC(=O)[C@@H]2CCCC[C@@H]2C(=O)O)c(Br)c1	-5	-3	1
COc1ccc(CC(=O)NCC2CCCN(Cc3ccccc3Cl)C2)cc1 (centres undefined)	1	17*	0
O=C(Nc1ccc2ccccc2c1)C(C1CC1)n1c(=O)c(-c2cc3ccccc3[nH]2)nc2ccccc21 (centres undefined)	47*	-3	1
COCCNC(=O)C1(C)CCCN(C(=O)c2ccc(-c3ccccc3)cc2)C1 (centres undefined)	4	nt	0
CN(C)C(=O)c1ccc(-c2ccc(C3[C@@H]4CN(C(=O)c5ccccn5)C[C@H]3N4)cc2)cc1 (some centres undefined)	?	nt	0
Cc1nc(N2CCN(c3ccccn3)CC2)c2c(C)c(C(=O)N3CCN(c4ccc(F)cc4)CC3)sc2n1	0	1	0
COCCNC(=O)CS(=O)Cc1nc(-c2ccc(Cl)cc2)oc1C (centres undefined)	64*	-2	0
C[C@H](CO)N1C[C@H](C)[C@@H](CN(C)S(=O)(=O)c2ccc(Cl)cc2)Oc2c(NC(=O)c3nc4ccccc4s3)cccc2C1=O	25*	-3	-16
CC(NC(=O)COC(=O)CCc1nc2ccccc2c(=O)[nH]1)c1ccccc1 (centres undefined)	3	-2	49*
O=C(O)c1ccc(-c2nc(-c3ccccc3)cs2)cc1	-3	0	nt
CCCN1C[C@@H](C)[C@H](OC)CN(C)C(=O)c2cc(NC(=O)c3cccc(F)c3)ccc2OC[C@@H]1C	-10	6	0
C[C@@H]1CN([C@H](C)CO)C(=O)c2cccc(NC(=O)Nc3ccccc3)c2O[C@@H]1CN(C)C(=O)Nc1cccc2ccccc12	-7	nt	-3
C[C@H]1CN([C@@H](C)CO)S(=O)(=O)c2ccc(C#CC3CC3)cc2O[C@@H]1CN(C)C(=O)c1ccccn1	-9	0	0
Cc1ccc(S(=O)(=O)Nn2cnnc2)cc1	2	-1	0
C[C@H]1CCCCO[C@@H](CN(C)C(=O)c2ccccc2)[C@@H](C)CN([C@@H](C)CO)C(=O)c2cc(NC(=O)Nc3ccc(F)cc3)ccc2O1	22*	4	0
N#C[C@H]1[C@@H](c2ccc(C#Cc3ccccc3F)cc2)[C@@H](CO)N1C(=O)C1CCCC1	33*	0	0
Cc1ccc(S(=O)(=O)Nc2ccc3c(c2)C(=O)N([C@@H](C)CO)C[C@H](C)[C@@H](CN(C)C(=O)Nc2ccc4c(c2)OCO4)O3)cc1	nt	nt	0
O=C(c1ccccc1)C1Oc2ccccc2C2CC(c3cccs3)=NN12 (centres undefined)	nt	-3	7
CNc1cc(-c2ccc(O)cc2C)ncn1	29*	nt	0
CC(C)COP(=O)(c1ccc(N(C)C)cc1)C(Nc1ccccc1)c1ccccc1 (centres undefined)	nt	nt	0
CC(OC(=O)Cn1[nH]c(=O)c2ccccc2c1=O)C(=O)Nc1ccc(Cl)cn1 (centres undefined)	14	-3	nt
CC(C)CC#Cc1ccc2c(c1)O[C@@H](CN(C)Cc1ccc(F)cc1)[C@@H](C)CN([C@@H](C)CO)S2(=O)=O	8	1	0
O=C1/C(=C/c2ccc([N+](=O)[O-])cc2)Oc2cc(O)ccc21	5	16*	0
C=CCC1=C/C(=C\c2c(N)n3nc(CC(=O)N4CCCC4)sc3nc2=O)C=C(OC)C1=O	-4	20*	nt

Screening results (PubChem)
